Assay [1] has as its target T1, Fatty-acid amide hydrolase 1 (Homo sapiens) (UniProt O00519).
T1 sequence (whole entry): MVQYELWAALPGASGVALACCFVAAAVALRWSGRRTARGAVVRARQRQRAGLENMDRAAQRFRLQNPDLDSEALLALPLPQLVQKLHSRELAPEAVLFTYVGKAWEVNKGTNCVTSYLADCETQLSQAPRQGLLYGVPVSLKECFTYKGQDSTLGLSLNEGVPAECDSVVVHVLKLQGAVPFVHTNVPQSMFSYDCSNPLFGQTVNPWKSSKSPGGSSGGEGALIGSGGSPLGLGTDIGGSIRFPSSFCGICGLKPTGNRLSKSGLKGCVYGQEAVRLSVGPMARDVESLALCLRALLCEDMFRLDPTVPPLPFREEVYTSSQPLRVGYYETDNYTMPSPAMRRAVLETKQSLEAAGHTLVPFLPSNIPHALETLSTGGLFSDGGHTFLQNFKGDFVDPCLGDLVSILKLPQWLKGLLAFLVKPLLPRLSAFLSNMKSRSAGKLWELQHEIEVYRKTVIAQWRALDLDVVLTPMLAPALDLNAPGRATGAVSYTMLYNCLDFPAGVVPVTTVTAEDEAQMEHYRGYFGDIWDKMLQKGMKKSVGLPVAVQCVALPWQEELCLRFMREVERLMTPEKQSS
The assay is described as follows: Ratio of Kinact to Ki for histidine6-tagged human FAAH. Summed up:
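Human FAAH construct: aa 32–579, N-terminal transmembrane-deleted, N-terminal His6 tag, expressed in E. coli and purified to >95% by SDS–PAGE. Potency measured as kinact/Ki in a GDH-coupled FAAH assay in 384-well format. kobs was plotted against [I]; kinact/Ki came from the slope kinact/[Ki(1+[S]/Km)].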

For assay [2], the target named is T2, Fatty-acid amide hydrolase 1 (Rattus norvegicus) (UniProt P97612).
T2 sequence (whole entry): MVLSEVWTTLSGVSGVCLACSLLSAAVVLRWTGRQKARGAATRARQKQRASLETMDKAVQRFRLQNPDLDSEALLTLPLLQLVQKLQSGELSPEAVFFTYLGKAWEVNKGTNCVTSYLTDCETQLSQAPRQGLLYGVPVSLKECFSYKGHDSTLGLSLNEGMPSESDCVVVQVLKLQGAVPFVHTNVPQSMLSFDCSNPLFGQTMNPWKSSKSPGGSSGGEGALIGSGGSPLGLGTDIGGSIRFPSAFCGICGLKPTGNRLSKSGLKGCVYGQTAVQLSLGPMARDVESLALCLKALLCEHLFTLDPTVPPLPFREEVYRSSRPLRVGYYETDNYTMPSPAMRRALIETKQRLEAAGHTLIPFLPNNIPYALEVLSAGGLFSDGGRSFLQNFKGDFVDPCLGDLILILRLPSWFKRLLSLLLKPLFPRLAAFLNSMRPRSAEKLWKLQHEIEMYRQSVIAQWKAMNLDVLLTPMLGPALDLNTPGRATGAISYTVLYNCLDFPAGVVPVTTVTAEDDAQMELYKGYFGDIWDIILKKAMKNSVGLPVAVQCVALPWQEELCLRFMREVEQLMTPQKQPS
The assay is described as follows: Ratio of Kinact to Ki for histidine6-tagged rat FAAH. The gist of the method:
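Rat FAAH construct: aa 30–579, N-terminal transmembrane-deleted, N-terminal His6 tag, E. coli-expressed and purified to >95% purity. Activity read by a GDH-coupled enzyme assay in 384-well plates. Second-order kinact/Ki was derived from the linear slope of kobs versus [I], correcting with (1+[S]/Km).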

The source of these data is ChEMBL document CHEMBL1152917, “Benzothiophene piperazine and piperidine urea inhibitors of fatty acid amide hydrolase (FAAH)” (2009).

In the case of `Cc1c(CN2CCN(C(=O)Nc3cccnc3)CC2)sc2ccccc12`, the Ratio in assay [1] was found to be 2400 M⁻¹ s⁻¹; in assay [2], 1080 M⁻¹ s⁻¹.

For the molecule `Cc1c(CN2CCN(C(=O)Nc3ccc(-c4ccccc4)nc3)CC2)sc2ccccc12`, the Ratio is less than 10 M⁻¹ s⁻¹ in assay [1] and 1220 M⁻¹ s⁻¹ in assay [2].

Regarding `Cc1c(CN2CCN(C(=O)Nc3ccccn3)CC2)sc2ccccc12`, the Ratio in assay [1] turned out to be 1000 M⁻¹ s⁻¹; in assay [2], 635 M⁻¹ s⁻¹.

With `Cc1c(CN2CCN(C(=O)Nc3ccc(C(F)(F)F)nc3)CC2)sc2ccccc12`, the Ratio in assay [1] was 42 M⁻¹ s⁻¹; in assay [2], less than 10 M⁻¹ s⁻¹.

For `Cc1c(CN2CCN(C(=O)Nc3cccnc3)CC2)sc2cccc(F)c12`, the results for the Ratio in assay [1] and in assay [2] were 3320 M⁻¹ s⁻¹ and 1200 M⁻¹ s⁻¹, respectively.

As for `Cc1c(CN2CCN(C(=O)Nc3ccc(Oc4cccnc4)nc3)CC2)sc2ccccc12`, the Ratio in assay [1] and in assay [2] was less than 10 M⁻¹ s⁻¹ in each case.

As for `CCN(CC)c1ccc(NC(=O)N2CCN(Cc3sc4ccccc4c3C)CC2)cn1`, the Ratio came out at 1560 M⁻¹ s⁻¹ in assay [1] and 1430 M⁻¹ s⁻¹ in assay [2].

Take `COc1ccc2sc(CN3CCN(C(=O)Nc4cccnc4)CC3)c(C)c2c1`: the Ratio came to 1380 M⁻¹ s⁻¹ in assay [1] and 500 M⁻¹ s⁻¹ in assay [2].

For the molecule `CCc1c(CC2CCN(C(=O)Nc3cccnc3)CC2)sc2ccccc12`, the results for the Ratio in assay [1] and in assay [2] were 1670 M⁻¹ s⁻¹ and 1010 M⁻¹ s⁻¹, respectively.

For `Cc1c(CN2CCN(C(=O)Nc3ccc(Cl)nc3)CC2)sc2ccccc12`, the results for the Ratio in assay [1] and in assay [2] were less than 10 M⁻¹ s⁻¹ and 242 M⁻¹ s⁻¹, respectively.

Take `Cc1cnc(NC(=O)N2CCN(Cc3sc4ccccc4c3C)CC2)s1`: the Ratio in assay [1] and in assay [2] was less than 10 M⁻¹ s⁻¹ each time.

As to `Cc1c(CN2CCN(C(=O)Nc3ccccc3)CC2)sc2ccccc12`, the Ratio is 1920 M⁻¹ s⁻¹ in assay [1] and 762 M⁻¹ s⁻¹ in assay [2].

On to `CC(=O)Nc1ccc(NC(=O)N2CCN(Cc3sc4ccccc4c3C)CC2)cn1`, for which the Ratio in assay [1] and in assay [2] was less than 10 M⁻¹ s⁻¹ in each case.

`Cc1c(CN2CCN(C(=O)Nc3ccc(N)nc3)CC2)sc2ccccc12`: the Ratio in assay [1] is 1920 M⁻¹ s⁻¹; in assay [2], 762 M⁻¹ s⁻¹.

For `CCOc1ccc2c(C)c(CN3CCN(C(=O)Nc4cccnc4)CC3)sc2c1`, the Ratio in assay [1] is 14 M⁻¹ s⁻¹; in assay [2], less than 10 M⁻¹ s⁻¹.

As for `Cc1c(C(O)C2CCN(C(=O)Nc3cccnc3)CC2)sc2ccccc12` (racemic), the Ratio in assay [1] was 200 M⁻¹ s⁻¹; in assay [2], 79 M⁻¹ s⁻¹.

As for `Cc1ccc2sc(CN3CCN(C(=O)Nc4ccc(C)nc4)CC3)c(C)c2c1`, the Ratio stood at 1170 M⁻¹ s⁻¹ in assay [1] and 183 M⁻¹ s⁻¹ in assay [2].

With `Cc1ccc2sc(CC3CCN(C(=O)Nc4cccnc4)CC3)c(C)c2c1`, the results for the Ratio in assay [1] and in assay [2] were 3020 M⁻¹ s⁻¹ and 482 M⁻¹ s⁻¹, respectively.

Turning to `Cc1c(CN2CCN(C(=O)NCCO)CC2)sc2ccccc12`, the Ratio was 42 M⁻¹ s⁻¹ in assay [1] and less than 10 M⁻¹ s⁻¹ in assay [2].

Regarding `Cc1c(CN2CCN(C(=O)NC(C)C)CC2)sc2ccccc12`, the Ratio is 70 M⁻¹ s⁻¹ in assay [1] and less than 10 M⁻¹ s⁻¹ in assay [2].

As for `CCc1c(CN2CCN(C(=O)Nc3cccnc3)CC2)sc2ccccc12`, the figures for the Ratio in assay [1] and in assay [2] were 1400 M⁻¹ s⁻¹ and 774 M⁻¹ s⁻¹, respectively.

For `Cc1ccc2sc(CN3CCN(C(=O)Nc4cccnc4)CC3)c(C)c2c1`, the Ratio in assay [1] worked out at 2640 M⁻¹ s⁻¹; in assay [2] it was 557 M⁻¹ s⁻¹.

Consider `Cc1c(CN2CCN(C(=O)Nc3ccc(N(C)C)nc3)CC2)sc2ccccc12`, for which the Ratio in assay [1] is 2400 M⁻¹ s⁻¹; in assay [2], 1080 M⁻¹ s⁻¹.

For the molecule `CCc1c(CC2CCN(C(=O)Nc3cccnc3)CC2)sc2ccc(F)cc12`, the figures for the Ratio in assay [1] and in assay [2] were 2290 M⁻¹ s⁻¹ and 1140 M⁻¹ s⁻¹, respectively.

As to `Cc1c(CN2CCN(C(=O)NC3CCCCC3)CC2)sc2ccccc12`, the Ratio in assay [1] and in assay [2] was less than 10 M⁻¹ s⁻¹ in each case.

`Cc1noc(NC(=O)N2CCN(Cc3sc4ccccc4c3C)CC2)c1C`: the Ratio in assay [1] was found to be 1560 M⁻¹ s⁻¹; in assay [2], 1430 M⁻¹ s⁻¹.

With `C=C(c1sc2ccccc2c1C)C1CCN(C(=O)Nc2cccnc2)CC1`, the figures for the Ratio in assay [1] and in assay [2] were 5440 M⁻¹ s⁻¹ and 991 M⁻¹ s⁻¹, respectively.

Turning to `CCc1c(CN2CCN(C(=O)Nc3cccnc3)CC2)sc2ccc(F)cc12`, the figures for the Ratio in assay [1] and in assay [2] were 1810 M⁻¹ s⁻¹ and 617 M⁻¹ s⁻¹, respectively.

In the case of `CCNc1ccc(NC(=O)N2CCN(Cc3sc4ccccc4c3C)CC2)cn1`, the Ratio amounted to 924 M⁻¹ s⁻¹ in assay [1] and 191 M⁻¹ s⁻¹ in assay [2].

As for `CCCCNC(=O)N1CCN(Cc2sc3ccccc3c2C)CC1`, the Ratio worked out at 44 M⁻¹ s⁻¹ in assay [1] and 13 M⁻¹ s⁻¹ in assay [2].

For the molecule `Cc1c(CN2CCN(C(=O)Nc3cccnn3)CC2)sc2ccccc12`, the Ratio in assay [1] was 924 M⁻¹ s⁻¹; in assay [2], 191 M⁻¹ s⁻¹.

As for `Cc1c(CC2CCN(C(=O)Nc3cccnc3)CC2)sc2cccc(F)c12`, the Ratio in assay [1] stood at 4150 M⁻¹ s⁻¹; in assay [2], 1550 M⁻¹ s⁻¹.

`Cc1c(CN2CCN(C(=O)NCc3ccccc3)CC2)sc2ccccc12`: the Ratio in assay [1] and in assay [2] was less than 10 M⁻¹ s⁻¹ in each case.

In the case of `Cc1c(CN2CCN(C(=O)Nc3ccc(Br)nc3)CC2)sc2ccccc12`, the Ratio in assay [1] came out at 70 M⁻¹ s⁻¹; in assay [2], 157 M⁻¹ s⁻¹.

As for `Cc1c(C(C)C2CCN(C(=O)Nc3cccnc3)CC2)sc2ccccc12` (stereo in doubt; 17-E1), the Ratio is 34 M⁻¹ s⁻¹ in assay [1] and less than 10 M⁻¹ s⁻¹ in assay [2].

In the case of `Cc1c(CN2CCN(C(=O)Nc3cccnc3)CC2)sc2ccc(Cl)cc12`, the Ratio in assay [1] is 2820 M⁻¹ s⁻¹; in assay [2], 1130 M⁻¹ s⁻¹.

For the molecule `CNc1ccc(NC(=O)N2CCN(Cc3sc4ccccc4c3C)CC2)cn1`, the results for the Ratio in assay [1] and in assay [2] were 1000 M⁻¹ s⁻¹ and 635 M⁻¹ s⁻¹, respectively.

`O=C(Nc1cccnc1)N1CCN(Cc2cc3ccccc3s2)CC1`: the figures for the Ratio in assay [1] and in assay [2] were 695 M⁻¹ s⁻¹ and 174 M⁻¹ s⁻¹, respectively.

As for `Cc1c(C(C)C2CCN(C(=O)Nc3cccnc3)CC2)sc2ccccc12` (stereo in doubt; 17-E2), the Ratio in assay [1] was 617 M⁻¹ s⁻¹; in assay [2] it was 110 M⁻¹ s⁻¹.

In the case of `Cc1ccc(NC(=O)N2CCN(Cc3sc4ccccc4c3Cl)CC2)cn1`, the values for the Ratio in assay [1] and in assay [2] were 900 M⁻¹ s⁻¹ and 133 M⁻¹ s⁻¹, respectively.

As to `Cc1c(CN2CCN(C(=O)NC(C)(C)C)CC2)sc2ccccc12`, the Ratio in assay [1] and in assay [2] was less than 10 M⁻¹ s⁻¹ each time.

For `Cc1c(C(=O)C2CCN(C(=O)Nc3cccnc3)CC2)sc2ccccc12`, the values for the Ratio in assay [1] and in assay [2] were 3600 M⁻¹ s⁻¹ and 1230 M⁻¹ s⁻¹, respectively.

Turning to `Cc1ccc(NC(=O)N2CCN(Cc3sc4cccc(F)c4c3C)CC2)cn1`, the Ratio in assay [1] turned out to be 1980 M⁻¹ s⁻¹; in assay [2], 758 M⁻¹ s⁻¹.

Take `COc1ccc2c(C)c(CN3CCN(C(=O)Nc4cccnc4)CC3)sc2c1`: the Ratio worked out at 73 M⁻¹ s⁻¹ in assay [1] and 113 M⁻¹ s⁻¹ in assay [2].

Regarding `CNC(=O)CNC(=O)N1CCN(Cc2sc3ccccc3c2C)CC1`, the Ratio in assay [1] and in assay [2] was less than 10 M⁻¹ s⁻¹ each time.

As to `Cc1c(C(C)C2CCN(C(=O)Nc3cccnc3)CC2)sc2ccccc12` (racemic), the values for the Ratio in assay [1] and in assay [2] were 114 M⁻¹ s⁻¹ and 48 M⁻¹ s⁻¹, respectively.

As for `Cc1c(CC2CCN(C(=O)Nc3cccnc3)CC2)sc2ccccc12`, the Ratio came to 5130 M⁻¹ s⁻¹ in assay [1] and 2610 M⁻¹ s⁻¹ in assay [2].

For the molecule `Cc1ccc2c(Cl)c(CN3CCN(C(=O)Nc4ccc(C)nc4)CC3)sc2c1`, the figures for the Ratio in assay [1] and in assay [2] were 73 M⁻¹ s⁻¹ and 14 M⁻¹ s⁻¹, respectively.

With `Cc1ccc(NC(=O)N2CCN(Cc3sc4ccc(F)cc4c3C)CC2)cn1`, the figures for the Ratio in assay [1] and in assay [2] were 1870 M⁻¹ s⁻¹ and 260 M⁻¹ s⁻¹, respectively.

On to `Cc1c(CN2CCN(C(=O)Nc3cccnc3)CC2)sc2ccc(C(F)(F)F)cc12`, for which the results for the Ratio in assay [1] and in assay [2] were 1390 M⁻¹ s⁻¹ and 219 M⁻¹ s⁻¹, respectively.

Take `Cc1c(CN2CCN(C(=O)Nc3cccnc3)CC2)sc2ccc(F)cc12`: the figures for the Ratio in assay [1] and in assay [2] were 3130 M⁻¹ s⁻¹ and 779 M⁻¹ s⁻¹, respectively.
